Sampled rows, rich in hits. Any-hit rate of the full collection: about 4.1%.
Dynein cargo inh: blocks dynein driven cargo transport along microtubules | 3617.4 mouse cells, GR-EGFP nuclear translocation imaging; test concentration mostly 20 µM; stimulated with dexamethasone, 1 µM; stronger effect = lower value | z-score, hits read low | 220,000 tested, 0.47% active | AID 1381;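 active = plate z-score of nuclear minus cytoplasmic receptor signal below a set negative limit, without overly bright fluorescence or cell loss, cut at about -3.5 in these data, passing the limit was not always enough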;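 note: z-score of nuclear minus cytoplasmic ring GR-EGFP intensity difference per well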
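Buffer or medium: tet-free, stripped-serum medium; Also added: dexamethasone, 1.0 µM final; Technique: high-content fluorescence imaging after fixation; Times: 48 h induction, 1 h compound, 30 min dex at 37 °C; Read-out: per-cell GR-EGFP intensity, nucleus versus surrounding cytoplasmic ring, well-averaged.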
Autophagy HCS: alters autophagy in cells; MEF GFP-LC3 puncta imaging; test concentration mostly 10 µM; 190,000 tested, 0.98% active; AID 463193; calls only at 10 µM (by protocol);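 active = percentage of spot-positive cells more than 3 SD above its plate mean, without a fluorescence outlier flag or 80% toxicity; inconclusive = no clear call, values can overlap the other calls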
KCC2 mod: modulates chloride dependent transport by human KCC2. KCC2 cells, thallium flux FluoZin-2 fluorescence. B-score of Tl+ flux slope (higher = more flux/activation; lower = inhibition) at 10 µM. 190,000 tested, 2.2% active. AID 1456;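 active = thallium flux slope and its plate-corrected score both differing from the plate sample mean at a set confidence after two filtering rounds, in either direction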;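 note: slope of fluorescence scaled to starting intensity during 10 to 20 s after thallium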
DTT redox prof: compounds producing H2O2 with reducing agent – biochemical, NIH compound library profiling, artefact control for MLSCN library redox annotation, primary screen | activation, % at 10 µM | DTT-dependent redox cycling H2O2, phenol red/HRP absorbance; 100% = 100 µM peroxide control, 0% = buffer | 200,000 tested, 0.03% active | AID 878;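 active = activation of at least 50% relative to the plate's high and low controls in the primary single-dose screen; inactive = activation below 50%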;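 note: compound incubated with DTT at 0.8 mM final as the reducing agent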
ROMK primary: modulators of human ROMK potassium channel; 130,000 tested, 2% active; Tet-inducible ROMK, thallium flux fluorescence; actives lie on both sides; B-score at 10 µM;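 active = signal ratio slope over the read window, or its plate-corrected B-score, at least 3 SD from the plate mean, either direction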;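 note: B-score of the F/F0 ratio slope over 7 to 12 s after thallium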
KCC2 secondary: KCC2 (human) modulation, secondary assay; AID 1713; shares compounds with KCC2 mod; HEK293-KCC2, thallium flux, FluoZin2 fluorescence; stronger effect = higher value; 3,700 tested, 15% active; normalised thallium flux (F/F0 slope) at 10 µM;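 active = thallium flux slope above the same plate's solvent-only control mean plus 3 SD; inconclusive = the two replicate wells disagree; inactive = no significant difference from solvent-only control wells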
KCC2 bumet counter: thallium flux despite bumetanide block in KCC2 cells, secondary assay 3 | shares compounds with KCC2 mod | HEK293-KCC2 + bumetanide/ouabain, thallium flux FluoZin2; stronger effect = higher value | normalized thallium flux at 10 µM | 3,700 tested, 49% active;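 active = thallium entry rate above the same plate's blocked-transporter control wells by more than 3 SD; inconclusive = the two repeat wells disagree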;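 note: raw slope of fluorescence over initial fluorescence between 10 and 20 s after thallium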
KCC2 secondary2: KCC2 (human) modulation, second secondary assay | shares compounds with KCC2 mod | HEK293-KCC2, thallium flux FluoZin2 fluorescence; actives lie on both sides; F/F0 rise rate, 10–20 s post-thallium | normalized thallium flux at 10 µM | 3,700 tested, 23% active | AID 1715;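 active = thallium flux slope more than 3 SD above or below the plate's solvent-only control mean, mostly below; inconclusive = the two repeat wells disagreed; inactive = no significant shift from solvent-only controls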
HEK counter1: acts in parental HEK cells, KCC2 counter-screen | shares compounds with KCC2 mod | HEK293 parental cells, thallium flux FluoZin2, ouabain; baseline-ratio fluorescence slope, 10–20 s after thallium | thallium flux rate (normalised fluorescence) at 10 µM | 3,700 tested, 46% active | AID 1716;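 active = thallium flux rate significantly above the same plate's solvent-only control wells, beyond their mean plus 3 SD; inconclusive = the two replicate wells gave conflicting results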
KCC2 ouabain: confirmation of human KCC2 modulators with ouabain; 3,700 tested, 48% active; HEK293-KCC2, thallium flux FluoZin2 fluorescence; bidirectional: low = inhibitor, high = activator; shares compounds with KCC2 mod; raw Tl+ flux slope (below DMSO = inhibition, above = activation) at 10 µM;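 active = thallium flux slope beyond 3 SD from same-plate DMSO control mean in most replicates, usually higher, sometimes lower; inconclusive = repeat tests gave conflicting results; inactive = no significant difference from controls in most replicates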;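 note: slope of initial-normalized fluorescence between seconds 10 and 20 after thallium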
HEK293 Tl flux2: parental HEK flux effect, counter-screen 2 | 3,700 tested, 33% active | shares compounds with KCC2 mod | HEK293 parental, thallium flux FluoZin-2 fluorescence slope | thallium flux slope at 10 µM;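 active = thallium flux slope above the same plate's solvent-control mean plus 3 SD in both duplicate wells; inconclusive = duplicate wells that disagreed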;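 note: run without ouabain in cells lacking the KCC2 cotransporter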
Hits are given with their value; i = inactive; ? = inconclusive; nt = not tested or not shown.

SMILES	Dynein cargo inh	Autophagy HCS	KCC2 mod	DTT redox prof	ROMK primary	KCC2 secondary	KCC2 bumet counter	KCC2 secondary2	HEK counter1	KCC2 ouabain	HEK293 Tl flux2
Cc1cccc(C)c1NC(=O)CN1C(=O)S/C(=C\c2cccn2-c2cccc(C(=O)O)c2)C1=O	i	i	nt	i	nt	nt	nt	nt	nt	nt	nt
O=C(O)CCS(=O)(=O)c1nc(-c2cccs2)cc(C(F)(F)F)n1	i	i	nt	i	i	nt	nt	nt	nt	nt	nt
CC/C(Cc1ccccc1)=N\NC(=O)c1cc(C)oc1C	i	i	i	i	nt	nt	nt	nt	nt	nt	nt
COc1ccc(NC(=O)CSc2nc3ccsc3c(=O)n2CCCCCC(=O)O)cc1	i	i	i	i	i	nt	nt	nt	nt	nt	nt
CCOC(=O)CN=C/C(C(=O)Nc1nccs1)=C(/C)O	i	i	i	i	i	nt	nt	nt	nt	nt	nt
S=c1[nH]nc(-c2ccccn2)n1/N=C/c1ccc(-c2ccccc2Cl)o1	i	i	132	i	i	0.122	0.138	i	0.131	0.148	0.0132
COc1cc(C2NC(=O)C(C#N)=C(Nc3cccc(C)c3)S2)ccc1O (stereo unspecified)	i	nt	i	nt	nt	nt	nt	nt	nt	nt	nt
O=[N+]([O-])c1cc(Br)c(O)c(/C=N/Nc2nnnn2-c2cccc3ccccc23)c1	i	i	-3.2	i	i	i	i	?	?	?	i
COc1ccccc1C(=O)NNC(=O)C(=O)NC(C)(C)C	i	i	34	i	nt	i	0.042	0.044	0.03	0.043	0.029
CCc1ccc(Nc2nnc(SC3CCOC3=O)s2)cc1 (stereo unspecified)	i	i	-5.31	i	nt	i	?	0.0229	i	?	i
Cc1noc(C)c1S(=O)(=O)N1CCC(C(=O)N2CCN(c3ccc(F)cc3)CC2)CC1	i	i	-4.88	i	i	i	?	0.0255	i	?	i
O=C(CSc1nnc(-c2cccs2)o1)Nc1cccc(S(=O)(=O)N2CCCCC2)c1	i	i	i	i	i	nt	nt	nt	nt	nt	nt
O=C1N=c2ccc(Br)cc2=C1c1sc(=S)n(NS(=O)(=O)c2ccccc2)c1O	i	i	i	i	i	nt	nt	nt	nt	nt	nt
CC1CCCC(NCC(=O)Nc2ccc(C(N)=O)cc2)C1C (stereo unspecified)	i	i	nt	i	i	nt	nt	nt	nt	nt	nt
Cc1ccc(C)c(SCC(=O)Nc2nnc(-c3ccccc3)o2)c1	i	i	15.6	i	i	0.0187	0.0566	i	0.0383	0.0463	0.0139
COc1cccc(C(=O)OCC(=O)NC(=O)NC2CCCC2)c1O	i	i	10.8	i	i	i	0.017	i	0.0203	0.0265	0.0144
COc1ccc(C(=O)c2nccc3ccccc23)cc1	i	i	i	i	i	nt	nt	nt	nt	nt	nt
CCCCC(=O)N1C/C=C\C(c2ccc(OC)cc2)N(Cc2ccc(F)cc2)C(=O)C1 (stereo unspecified)	i	nt	-2.8	nt	nt	i	i	i	i	i	i
C/C(CCc1ccco1)=N/NC(=O)CCC(=O)Nc1ccc(Br)cc1	i	i	i	i	i	nt	nt	nt	nt	nt	nt
O=C(NC(=S)Nc1cccc2ncccc12)c1cccs1	i	i	8.21	i	i	?	0.0346	i	0.0163	0.0248	0.0183
CC(=O)C1=C(C)NC(SCC(N)=O)=C(C#N)C1CC(C)C (stereo unspecified)	i	i	i	i	i	nt	nt	nt	nt	nt	nt
CC(=O)Nc1ccc(NS(=O)(=O)c2ccc(C)cc2)c([N+](=O)[O-])c1	i	i	i	i	i	nt	nt	nt	nt	nt	nt
CCS(=O)(=O)c1nc(S(=O)(=O)c2ccc(Cl)cc2)c(NCCOC)s1	i	i	i	i	i	nt	nt	nt	nt	nt	nt
Cc1cc(C)c2nc(SCC(=O)NNC(=O)c3ccco3)c(C)cc2c1	i	i	4.8	i	i	i	0.021	i	0.0098	i	0.013
c1coc(CNc2nc3nonc3nc2NCc2ccco2)c1	i	i	nt	i	nt	?	i	0.028	i	i	i
SMILES	Dynein cargo inh	Autophagy HCS	KCC2 mod	DTT redox prof	ROMK primary	KCC2 secondary	KCC2 bumet counter	KCC2 secondary2	HEK counter1	KCC2 ouabain	HEK293 Tl flux2
O=C(Nc1ccc(Cl)c(Cl)c1)Nc1ccccc1C(=O)O	i	i	-4.5	i	i	i	?	0.024	i	i	i
Clc1cc(Cl)cc(CN2CCSCC2)c1	i	nt	i	nt	nt	nt	nt	nt	nt	nt	nt
O=C(c1ccc(COc2ccccc2Br)o1)N1CCCCCC1	i	i	nt	i	i	i	0.0033	?	0.00626	0.0161	?
CCOC(=O)COc1cc(-n2c(=S)[nH]c3ccccc3c2=O)c(Cl)cc1Cl	i	i	4.35	i	i	i	0.0215	i	0.0135	?	0.0161
CCCCN(C)S(=O)(=O)c1ccc(C(=O)N(CCN(C)C)c2nc3ccc(C)cc3s2)cc1	i	i	i	i	i	nt	nt	nt	nt	nt	nt
Cc1cc(OCC(O)CNC(C)(C)C)ccc1Cl (stereo unspecified)	i	i	i	i	i	nt	nt	nt	nt	nt	nt
CCOC(=O)N1CC=C2C(C#N)=C(N)C(C#N)(C#N)[C@H](c3ccc(OCC)c(OCC)c3)[C@H]2C1	i	i	i	i	i	nt	nt	nt	nt	nt	nt
Cc1ccc(C(=O)N/N=C/c2ccc([N+](=O)[O-])s2)cc1	i	i	6.61	i	nt	i	0.0153	i	0.0157	?	?
CCCCC(=O)N/N=C/c1ccc(N2CCOCC2)c([N+](=O)[O-])c1	i	i	nt	i	i	nt	nt	nt	nt	nt	nt
CCOc1ncccc1C(=O)OCc1ccc(C(=O)OC)cc1	i	i	i	i	nt	nt	nt	nt	nt	nt	nt
COc1cc(/C=N/NC(=O)CN(Cc2ccccc2)S(=O)(=O)c2ccc3c(c2)OCCO3)ccc1O	i	i	-4.43	i	i	i	i	?	i	0.0141	i
Cc1nc2ccc3nc(NC(=O)C4COc5ccccc5O4)sc3c2s1 (stereo unspecified)	i	i	5.7	i	nt	i	0.013	i	0.011	?	0.014
CCCCCN1C/C=C\C(c2ccc(OC)cc2)N(Cc2ccc(F)cc2)C(=O)C1 (stereo unspecified)	i	nt	-2.5	nt	nt	i	i	?	i	0.017	i
CC(C)NC(=O)[C@H](CSCc1ccccc1)N1Cc2ccccc2C1=O	i	i	i	i	i	nt	nt	nt	nt	nt	nt
O=C(NC(=S)Nc1ccc(N2CCOCC2)c(Cl)c1)c1cccs1	i	i	nt	i	nt	0.0248	0.0582	?	0.0166	0.0277	0.0168
Cn1c(=O)c(Cc2ccccc2)c(O)c2ccccc21	i	i	i	i	nt	nt	nt	nt	nt	nt	nt
CSc1nnc(C)c(=O)n1COC(=O)c1cc(Cl)ccc1[N+](=O)[O-]	i	i	i	i	i	nt	nt	nt	nt	nt	nt
